Experiments:
Type in all cases: functional
[1] = target: T1, Serotonin 3 (5-HT3) receptor (Rattus norvegicus) (UniProt P35563+Q9JJ16); test: The compound was evaluated for the inhibition of the von Bezold-Jarisch reflex in rat administered intravenously
Outline: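 Urethane-anesthetized rats; serotonin bolus 0.03 mg/kg iv (femoral vein) gives control reflex bradycardia. After heart rate returns to baseline (within 5 min), test compound iv as free base in dilute acid (≤1% HCl). Serotonin challenge repeated after 15 min. Percent inhibition of bradycardia at three doses, n ≥ 3 each. ED50 from mean values.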

[2] = target: T1, Serotonin 3 (5-HT3) receptor (Rattus norvegicus); test: The compound was evaluated for the inhibition of the von Bezold-Jarisch reflex in rat administered orally
Outline: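 Overnight-fasted rats gavaged with compound (free base in ≤1% HCl, 5 mL/kg). Urethane anesthesia 45 min later. Serotonin bolus 0.03 mg/kg iv 15 min after anesthesia. Saline-dosed rats as controls. Percent inhibition of reflex bradycardia at three doses, n ≥ 3 each. ED50 from mean values.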

[3] = target: T1, Serotonin 3 (5-HT3) receptor (Rattus norvegicus); test: Selectivity ratio of peroral vs intravenous delivery

Structure (SMILES) | ED50 [1] [mg/kg] | ED50 [2] [mg/kg] | Ratio [3]
CN1C2CCC1CC(NC(=O)c1c3ccccc3nn1C)C2 (stereo unspecified) | > 0.01 | – | –
CN1C2CCC1CC(NC(=O)c1n[nH]c3ccccc13)C2 (stereo unspecified) | 0.002 | 0.02 | 10
CN1[C@@H]2CC[C@H]1C[C@@H](OC(=O)c1c[nH]c3ccccc13)C2 | 0.004 | 0.2 | 50
CN1C2CCCC1CC(NC(=O)c1nn(C)c3ccccc13)C2 (stereo unspecified) | – | – | 15
CN1C2CCC1CC(OC(=O)c1[nH]nc3ccccc13)C2 (stereo unspecified) | 0.003 | 0.2 | 66
